In ChEMBL document CHEMBL1130054, “Non-peptide glycoprotein IIb/IIIa inhibitors. 17. Design and synthesis of orally active, long-acting non-peptide fibrinogen receptor antagonists” (J Med Chem, 1997):

What was measured:
[1] = target: T1, Integrin alpha-IIb/beta-3 (Homo sapiens, UniProt P05106+P08514); assay: Displacement of [125I]L-692884 from purified Fibrinogen Receptor activated by coating onto yttrium silicate; format: protein-complex assay
Outline: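 Purified human GPIIb/IIIa activated by coating on yttrium silicate SPA beads (~0.3 nM) with ~0.3 nM [125I]L-692,884 in 20 mM HEPES, 0.15 M NaCl, pH 7.5, at room temperature. Competitor was tested over a wide concentration range. After equilibration, bound CPM was fitted by nonlinear least squares with a Hill slope to give ED50.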

[2] = target: T1, Integrin alpha-IIb/beta-3; assay: Displacement of L-736,622 from purified resting Fibrinogen Receptor; format: protein-complex assay
Outline: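 Human platelet GPIIb/IIIa, unactivated form from Sephacryl S-300HR (typically 600 nM), in Triton X-100 buffer pH 7.4 with Ca²⁺/Mg²⁺. Used 1 μM fluorescent ligand L-736,622 at room temperature, read by fluorescence displacement. KD was calculated using 3.7 nM as the probe KD.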

Homo sapiens [3] = assay: Inhibition of ADP induced platelet aggregation 75 minutes after administration of 10 ug/kg by gastric lavage; format: functional; conditions: 1.25 h
Outline: (§1)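 Conscious mongrel dogs dosed by gastric lavage with aqueous solution (5 mL, sterile water vehicle); citrated blood at baseline and 20–480 min. PRP (2 × 10⁸ platelets/mL, 37 °C, stirred) aggregated with 10 μM ADP + 1 μM epinephrine; light transmittance; percent inhibition vs pretreatment response. n = 4 or 8.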

Canis familiaris [4] = assay: Compound was tested for inhibition of extent of ADP-induced platelet aggregation between 1 and 15 min at 30 ug/Kg intravenous bolus in dogs; format: functional; conditions: Canis lupus familiaris
Homo sapiens [5] = organism: Homo sapiens; assay: Inhibition of aggregation of human gel-filtered platelets was measured by light transmittance method.; format: functional
Outline: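 Human gel-filtered platelets, 2 × 10⁸/mL, with 0.1 mg/mL human fibrinogen and 1 mM CaCl₂ at 37 °C. Aggregation was started with 10 μM ADP added last and followed by light transmittance. IC50 is the concentration halving the aggregation rate vs the uninhibited control, from at least two determinations.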

Canis familiaris [6] = assay: Ex vivo inhibition of platelet aggregation at 24 hr after the oral administration of 100 mg/kg in dogs; format: functional; conditions: Canis lupus familiaris
Outline: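 Conscious dogs (n = 4) dosed orally with crystalline compound in gelatin capsules at 100 µg/kg. Ex vivo aggregation was read 24 h later in citrated PRP (2 × 10⁸ platelets/mL, 37 °C, light transmittance). It was expressed as percent inhibition vs the pretreatment baseline.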

Integrin alpha-5/beta-1 = Integrin alpha-5/beta-1 (Homo sapiens, UniProt P05556+P08648); assay: Inhibition of human umbilical vein endothelial cells (HUVEC) attachment to fibronectin; format: functional, cell-based
Integrin alpha-5/beta-1, sequence (P05556 21-798 limits assumed): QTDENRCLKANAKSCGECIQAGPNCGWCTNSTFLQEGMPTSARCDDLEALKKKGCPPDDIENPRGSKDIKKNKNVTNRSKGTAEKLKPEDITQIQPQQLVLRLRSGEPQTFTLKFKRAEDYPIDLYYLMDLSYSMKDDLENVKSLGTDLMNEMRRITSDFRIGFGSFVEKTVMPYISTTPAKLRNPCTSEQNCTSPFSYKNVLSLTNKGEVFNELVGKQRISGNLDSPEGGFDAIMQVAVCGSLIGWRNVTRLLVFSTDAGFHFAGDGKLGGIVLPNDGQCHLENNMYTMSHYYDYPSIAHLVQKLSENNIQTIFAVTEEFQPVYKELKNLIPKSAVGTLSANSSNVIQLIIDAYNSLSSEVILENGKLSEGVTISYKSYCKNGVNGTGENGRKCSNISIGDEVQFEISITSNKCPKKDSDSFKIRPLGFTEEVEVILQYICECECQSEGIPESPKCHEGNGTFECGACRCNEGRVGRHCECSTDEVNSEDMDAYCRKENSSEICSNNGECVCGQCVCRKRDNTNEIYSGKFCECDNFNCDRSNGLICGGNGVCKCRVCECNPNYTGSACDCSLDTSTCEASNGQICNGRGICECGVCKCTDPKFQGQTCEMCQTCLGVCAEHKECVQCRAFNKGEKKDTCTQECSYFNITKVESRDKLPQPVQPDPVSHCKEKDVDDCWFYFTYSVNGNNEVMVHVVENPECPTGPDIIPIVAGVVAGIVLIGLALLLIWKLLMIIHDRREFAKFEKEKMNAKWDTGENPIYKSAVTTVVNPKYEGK
Integrin alpha-5/beta-1, sequence (P08648 42-894 limits assumed): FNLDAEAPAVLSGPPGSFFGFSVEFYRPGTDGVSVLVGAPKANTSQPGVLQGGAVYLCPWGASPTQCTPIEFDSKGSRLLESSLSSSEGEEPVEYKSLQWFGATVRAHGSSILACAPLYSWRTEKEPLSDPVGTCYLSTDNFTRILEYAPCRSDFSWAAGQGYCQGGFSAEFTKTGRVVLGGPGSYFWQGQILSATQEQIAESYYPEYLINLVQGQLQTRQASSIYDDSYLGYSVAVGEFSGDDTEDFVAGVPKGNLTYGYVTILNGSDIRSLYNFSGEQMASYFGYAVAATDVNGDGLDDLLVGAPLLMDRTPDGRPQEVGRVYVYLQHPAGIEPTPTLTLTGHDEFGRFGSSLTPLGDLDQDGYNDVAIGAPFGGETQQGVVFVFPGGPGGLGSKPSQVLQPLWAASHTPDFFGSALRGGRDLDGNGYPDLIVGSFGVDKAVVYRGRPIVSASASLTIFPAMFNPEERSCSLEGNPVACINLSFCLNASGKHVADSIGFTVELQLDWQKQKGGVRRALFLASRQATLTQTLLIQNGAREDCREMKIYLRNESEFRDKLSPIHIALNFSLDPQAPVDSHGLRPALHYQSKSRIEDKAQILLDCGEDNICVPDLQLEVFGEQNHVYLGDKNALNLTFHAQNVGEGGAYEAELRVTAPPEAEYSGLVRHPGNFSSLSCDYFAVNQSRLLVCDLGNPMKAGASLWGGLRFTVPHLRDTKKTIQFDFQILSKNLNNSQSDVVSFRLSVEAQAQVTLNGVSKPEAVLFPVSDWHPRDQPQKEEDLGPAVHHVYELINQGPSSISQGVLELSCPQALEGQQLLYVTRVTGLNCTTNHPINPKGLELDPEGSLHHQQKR
Integrin alpha-5/beta-1, sequence (P08648 895-1049 limits assumed): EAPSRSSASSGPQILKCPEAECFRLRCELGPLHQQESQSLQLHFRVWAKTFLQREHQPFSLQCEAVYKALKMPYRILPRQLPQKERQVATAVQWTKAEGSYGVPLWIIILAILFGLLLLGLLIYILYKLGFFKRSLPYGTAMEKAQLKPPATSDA

Homo sapiens [7] = assay: Inhibition of ADP induced platelet aggregation after administration of 10 ug/kg by gastric lavage; format: functional; outline: as §1
Integrin alpha-V/beta-3 = Integrin alpha-V/beta-3 (Homo sapiens, UniProt P05106+P06756); assay: Inhibition of human umbilical vein endothelial cells (HUVEC) attachment to vitronectin (VN); format: functional, cell-based
Integrin alpha-V/beta-3, sequence (P05106 27-788 limits assumed): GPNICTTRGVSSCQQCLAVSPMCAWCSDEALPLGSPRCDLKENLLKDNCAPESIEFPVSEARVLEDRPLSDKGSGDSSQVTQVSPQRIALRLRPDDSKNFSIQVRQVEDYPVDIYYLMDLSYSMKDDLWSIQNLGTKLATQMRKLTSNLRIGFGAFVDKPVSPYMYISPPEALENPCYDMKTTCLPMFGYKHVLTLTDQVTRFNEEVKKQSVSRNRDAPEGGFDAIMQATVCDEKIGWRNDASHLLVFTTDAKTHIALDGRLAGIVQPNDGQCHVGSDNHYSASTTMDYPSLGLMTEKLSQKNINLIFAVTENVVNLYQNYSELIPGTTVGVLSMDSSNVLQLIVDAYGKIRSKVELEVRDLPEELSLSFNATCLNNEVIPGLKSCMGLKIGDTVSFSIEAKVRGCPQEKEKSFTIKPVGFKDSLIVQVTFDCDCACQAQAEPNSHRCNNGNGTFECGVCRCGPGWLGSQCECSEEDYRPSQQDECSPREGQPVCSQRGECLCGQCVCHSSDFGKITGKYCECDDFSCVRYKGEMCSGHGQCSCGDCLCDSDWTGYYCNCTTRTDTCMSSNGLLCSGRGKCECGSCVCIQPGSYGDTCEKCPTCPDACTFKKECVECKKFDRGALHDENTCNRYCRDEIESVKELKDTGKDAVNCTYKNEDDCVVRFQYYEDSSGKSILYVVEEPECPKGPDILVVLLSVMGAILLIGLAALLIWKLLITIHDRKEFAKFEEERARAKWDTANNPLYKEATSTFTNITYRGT
Integrin alpha-V/beta-3, sequence (P06756 31-889 limits assumed): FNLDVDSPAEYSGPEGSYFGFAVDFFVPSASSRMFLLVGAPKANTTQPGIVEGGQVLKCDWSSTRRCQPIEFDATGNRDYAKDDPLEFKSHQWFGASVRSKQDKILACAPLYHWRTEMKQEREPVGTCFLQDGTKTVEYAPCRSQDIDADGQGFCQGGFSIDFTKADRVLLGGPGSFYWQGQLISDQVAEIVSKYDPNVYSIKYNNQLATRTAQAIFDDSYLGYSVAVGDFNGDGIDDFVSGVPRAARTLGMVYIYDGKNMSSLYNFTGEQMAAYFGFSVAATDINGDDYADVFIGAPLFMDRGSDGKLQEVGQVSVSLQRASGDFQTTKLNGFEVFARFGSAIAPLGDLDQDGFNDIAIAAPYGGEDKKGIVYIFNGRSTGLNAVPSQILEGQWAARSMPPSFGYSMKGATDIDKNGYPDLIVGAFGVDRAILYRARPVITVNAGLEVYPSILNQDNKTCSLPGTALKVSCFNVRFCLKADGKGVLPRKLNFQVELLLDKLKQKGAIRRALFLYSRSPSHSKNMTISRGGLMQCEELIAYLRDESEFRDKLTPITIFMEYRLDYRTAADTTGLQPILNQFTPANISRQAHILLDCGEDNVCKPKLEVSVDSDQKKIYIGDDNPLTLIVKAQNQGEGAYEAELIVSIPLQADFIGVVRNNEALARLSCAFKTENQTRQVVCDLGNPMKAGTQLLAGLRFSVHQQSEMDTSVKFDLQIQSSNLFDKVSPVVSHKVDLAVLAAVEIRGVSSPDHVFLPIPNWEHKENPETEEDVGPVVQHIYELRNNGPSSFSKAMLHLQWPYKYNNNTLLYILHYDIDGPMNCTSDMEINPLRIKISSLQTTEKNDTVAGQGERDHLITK
Integrin alpha-V/beta-3, sequence (P06756 891-1048 limits assumed): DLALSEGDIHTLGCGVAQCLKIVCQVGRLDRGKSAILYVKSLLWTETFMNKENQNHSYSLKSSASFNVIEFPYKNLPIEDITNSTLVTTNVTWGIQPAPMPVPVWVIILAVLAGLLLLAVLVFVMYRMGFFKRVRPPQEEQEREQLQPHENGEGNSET

[8] = target: T1, Integrin alpha-IIb/beta-3; assay: Inhibition of human umbilical vein endothelial cells (HUVEC) attachment to fibrinogen (FG); format: functional, cell-based

Molecule `CCCCS(=O)(=O)N[C@@H](CNC(=O)c1cc2n(n1)CCCN(CCC1CCNCC1)C2=O)C(=O)O` has an ED50 [1] of 0.12 nM, a Kd [2] of 1.4 nM and an inhibition in vivo at 0.01 mg/kg (Homo sapiens [3]) of 76%.
Work on `C[C@H](CC(=O)O)NC(=O)CN1CCC[C@@H](CCC2CCNCC2)C1=O` yielded an ED50 [1] of 5 nM, a Kd [2] of 600 nM and an inhibition in vivo at 0.03 mg/kg (Canis familiaris [4]) of over 90%.
Work on `O=C(O)CCNC(=O)c1cc2n(n1)CCCN(CCC1CCNCC1)C2=O` yielded an ED50 [1] of 46 nM, a Kd [2] of 680 nM and an IC50 (Homo sapiens [5]) of 470 nM.
For `O=C(O)CCNC(=O)c1cc2n(n1)CCN(CCC1CCNCC1)C2=O`, the ED50 [1] was 72 nM, the Kd [2] was 590 nM and the IC50 (Homo sapiens [5]) was 250 nM.
In the case of `Cc1ccc(S(=O)(=O)N[C@@H](CNC(=O)c2cc3n(n2)CCCN(CCC2CCNCC2)C3=O)C(=O)O)cc1`, the inhibition in vivo at 100 mg/kg (Canis familiaris [6]) is reported as over 85%, the IC50 (Integrin alpha-5/beta-1) is reported as over 300 µM and the inhibition in vivo at 0.01 mg/kg (Homo sapiens [7]) is reported as over 65%. It also gave an IC50 (Integrin alpha-V/beta-3) of over 300 µM, an IC50 [8] of over 300 µM and an ED50 [1] of 0.08 nM. For the same molecule, the Kd [2] was 1.1 nM and the IC50 (Homo sapiens [5]) was 8 nM.
In the case of `CCCCS(=O)(=O)N[C@@H](CNC(=O)c1cc2n(n1)CCN(CCC1CCNCC1)C2=O)C(=O)O`, the ED50 [1] is reported as 0.12 nM, the Kd [2] is reported as 1.8 nM and the IC50 (Homo sapiens [5]) is reported as 9 nM.
